Key:
KB = assay: Antiproliferative activity against human KB cells after 48 hrs by MTT assay; assay type: functional, cell-based
Outline: (§1)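 Cells seeded at 7 × 10³/well and grown for 24 h. Exponentially growing cells were then exposed for 48 h to final concentrations of 0.1–100. MTT was added for 4 h, followed by 10% SDS in 0.01 N HCl at 37 °C for 18 h, and absorbance was read at 570 nm. Survival was expressed as % of untreated cells. IC50 was taken from six-well replicates in at least two independent experiments.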

[1] = Antiproliferative activity against human L02 cells after 48 hrs by MTT assay; assay type: cell-based; settings: L02, 48 h; outline: as §1

Compound: CN(C)C(=O)N(CCN1CCOCC1)Cc1ccc([N+](=O)[O-])cc1
- IC50 (KB): 0.75 µM
- IC50 [1]: 65 µM

Compound: CCOC(=O)N1CCC(N(Cc2ccc(O)cc2)C(=O)N(C)C)CC1
- IC50 (KB): 48.6 µM

Compound: CN(C)C(=O)N(CCN1CCOCC1)Cc1cc([N+](=O)[O-])ccc1O
- IC50 (KB): 4.8 µM
- IC50 [1]: 26 µM

Compound: CCOC(=O)N1CCC(N(Cc2cc(Cl)ccc2O)C(=O)N(C)C)CC1
- IC50 (KB): 25.7 µM

Compound: CCOC(=O)N1CCC(N(Cc2ccc([N+](=O)[O-])cc2)C(=O)N(C)C)CC1
- IC50 (KB): 16.4 µM

Compound: CN(C)C(=O)N(Cc1cccc([N+](=O)[O-])c1)Cc1ccco1
- IC50 (KB): 23.8 µM

Compound: CN(C)C(=O)N(Cc1ccco1)Cc1cc(Cl)ccc1O
- IC50 (KB): 49.5 µM

Compound: CN(C)C(=O)N(Cc1ccco1)Cc1cc(Br)ccc1O
- IC50 (KB): 32.8 µM

Compound: CN(C)C(=O)N(CCCN1CCOCC1)Cc1cc(Br)ccc1O
- IC50 (KB): 9 µM
- IC50 [1]: 86 µM

Compound: CN(C)C(=O)N(CCCN1CCOCC1)Cc1cc(Cl)ccc1O
- IC50 (KB): 1.75 µM
- IC50 [1]: 81 µM

Compound: CCOC(=O)N1CCC(N(Cc2cc([N+](=O)[O-])ccc2O)C(=O)N(C)C)CC1
- IC50 (KB): 24.2 µM

Compound: COc1cc([C@@H]2c3cc4c(cc3[C@@H](O[C@@H]3O[C@@H]5CO[C@@H](C)O[C@H]5[C@H](O)[C@H]3O)[C@H]3COC(=O)[C@H]23)OCO4)cc(OC)c1O [ETOPOSIDE]
- IC50 (KB): 0.42 µM
- IC50 [1]: 13 µM

Compound: CCOC(=O)N1CCC(N(Cc2cc(Br)ccc2O)C(=O)N(C)C)CC1
- IC50 (KB): 24.6 µM

Compound: CCOC(=O)N1CCC(N(Cc2cccc([N+](=O)[O-])c2)C(=O)N(C)C)CC1
- IC50 (KB): 15.6 µM

Compound: CN(C)C(=O)N(Cc1ccc([N+](=O)[O-])cc1)Cc1ccco1
- IC50 (KB): 17.5 µM

Compound: CN(C)C(=O)N(CCN1CCOCC1)Cc1ccc(O)cc1
- IC50 (KB): 4.25 µM
- IC50 [1]: 81 µM

Compound: CN(C)C(=O)N(CCCN1CCOCC1)Cc1cc([N+](=O)[O-])ccc1O
- IC50 (KB): 3.3 µM
- IC50 [1]: 125 µM

Compound: CN(C)C(=O)N(CCCN1CCOCC1)Cc1cccc([N+](=O)[O-])c1
- IC50 (KB): 0.17 µM
- IC50 [1]: 134 µM

Compound: CN(C)C(=O)N(CCN1CCOCC1)Cc1cc(Br)ccc1O
- IC50 (KB): 7.3 µM
- IC50 [1]: 21 µM

Compound: CN(C)C(=O)N(CCCN1CCOCC1)Cc1ccc(O)cc1
- IC50 (KB): 2.88 µM
- IC50 [1]: 109 µM

Compound: CN(C)C(=O)N(CCN1CCOCC1)Cc1cc(Cl)ccc1O
- IC50 (KB): 2.24 µM
- IC50 [1]: 82 µM

Compound: CN(C)C(=O)N(Cc1ccc(O)cc1)Cc1ccco1
- IC50 (KB): 52.1 µM

Compound: CN(C)C(=O)N(CCCN1CCOCC1)Cc1ccc([N+](=O)[O-])cc1
- IC50 (KB): 0.52 µM
- IC50 [1]: 85 µM

Compound: CN(C)C(=O)N(Cc1ccco1)Cc1cc([N+](=O)[O-])ccc1O
- IC50 (KB): 20.8 µM

Compound: CN(C)C(=O)N(CCN1CCOCC1)Cc1cccc([N+](=O)[O-])c1
- IC50 (KB): 0.09 µM
- IC50 [1]: 155 µM
